One molecule from ChEMBL document CHEMBL4028857, “Anchimerically Activated ProTides as Inhibitors of Cap-Dependent Translation and Inducers of Chemosensitization in Mantle Cell Lymphoma” (J Med Chem, 2017) can be followed below.

Activity calls are given as the source filed them. The rule behind the calls is not given here. A value given as a limit tells only on which side of the number the result lay.

Series [1] is described as follows: Half life in Sprague-Dawley rat plasma at 150 uM at pH 7.4 by RP-LCMS analysis. It is filed as ADME. The essentials:
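Pooled female Sprague-Dawley rat plasma, pre-warmed 2 min at 37 °C, incubated with compound in triplicate at 37 °C to follow deprotection and half-life.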

Series [2] deals with Granta-519. In words: Prodrug activation in human GRANTA-519 cells assessed as 9-((2R,3R,4S,5R)-5-(((((2-(1H-Indol-3-yl)ethyl)amino)-(hydroxy)phosphoryl)oxy)methyl)-3,4-dihydroxytetrahydrofuran-2-yl)-2-amino-7-(2-(4-chlorophenoxy)ethyl)-6-oxo-6,9-dihydro-1H-purin-7-ium formation per 5 million cells at 150 uM after 12 hrs by LC-MS/MS analysis. Type of series: cell-based. The conditions noted are these: granta-519, 12 h. The essentials:
(§1)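 Five million MCL cells in RPMI/10% FBS with penicillin, streptomycin and L-glutamine were exposed to compound (150 µM) for 12 h at 37 °C. Cells were washed in cold PBS, extracted in MeOH/NH4OAc (60:40) with 80 fmol internal standards, freeze-thawed three times, then filtered and dried. Residue was taken up in HEPES for LC-MS/MS, quantified against an internal-standard curve.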

For series [3], the target named is Adenosine 5'-monophosphoramidase HINT1 (Homo sapiens, UniProt P49773). As to the kind of experiment: Prodrug activation in human GRANTA-519 cells assessed as Hint1 mediated 2-amino-7-(2-(4-chlorophenoxy)ethyl)-9-((2R,3R,4S,5R)-3,4-dihydroxy-5-(phosphonooxymethyl)tetrahydrofuran-2-yl)-6-oxo-6,9-dihydro-1H-purin-7-ium formation per 5 million cells at 150 uM after 12 hrs by LC-MS/MS analysis. Type of series: cell-based. A digest of the protocol:
as §1

The subject of series [4] is Z-138. As to the kind of experiment: Antiproliferative activity against human Z138 cells preincubated for 48 hrs followed by thymidine addition measure after 16 hrs by Thymidine incorporation assay. Type of series: functional, cell-based. The essentials: (§2)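 MCL lines treated 48 h with compound re-added daily, alone or with co-drug (ibrutinib 25 µM where used), then thymidine added for a further 16 h; proliferation read as thymidine incorporation.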
Background: Incorporation of labelled thymidine or its analogues reports DNA synthesis.

In series [5] the test system is Granta-519. As to the kind of experiment: Antiproliferative activity against human GRANTA-519 cells preincubated for 48 hrs followed by thymidine addition measure after 16 hrs by Thymidine incorporation assay. It is filed as functional, cell-based. A digest of the protocol: as §2
Series [6] relates to Granta-519. As to the kind of experiment: Antiproliferative activity against human GRANTA-519 cells after 48 hrs by Annexin V/propidium iodide based flow cytometric analysis. Type of series: functional, cell-based. The settings on record: Granta-519, 48 h. A digest of the protocol:
(§3)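 MCL lines treated 48 h with compound re-added daily (alone or with co-drug; ibrutinib 25 µM), then survival assessed by Annexin V/PI flow cytometry.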
(In general: A flow cytometer gives signals particle by particle.)

The target of series [7] is Eukaryotic translation initiation factor 4E (Homo sapiens) (UniProt P06730). As to the kind of experiment: Inhibition of eIF4E in human GRANTA-519 cells assessed as increase in p27 protein expression after 48 hrs by Western blot method. Type of series: cell-based. A digest of the protocol:
(§4)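 MCL lines treated 48 h with compound; protein quantified and Western blotted with eIF4E, eIF4G, actin, c-Myc and Bcl-2 antibodies.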
In general terms: A western blot detects proteins with antibodies after separation by electrophoresis.

For series [8] the target is unchanged. In words: Inhibition of eIF4E in human GRANTA-519 cells assessed as down regulation of Bcl-2 protein expression at 50 to 200 uM after 48 hrs by Western blot method. It is filed as cell-based. A digest of the protocol: as §4
Series [9] can be described thus: Cytotoxicity against human Mino cells assessed as reduction in cell survival at 100 uM after 48 hrs in presence of doxorubicin by Annexin V/propidium iodide based flow cytometric analysis. A digest of the protocol:
as §3

Series [10] addresses Eukaryotic translation initiation factor 4E (Homo sapiens) (UniProt P06730). In words: Inhibition of eIF4E in human Mino cells assessed as potentiation of ibrutinib induced antiproliferation at 100 uM preincubated for 48 hrs followed by thymidine addition measure after 16 hrs by Thymidine incorporation assay. Type of series: cell-based. The essentials: as §2
Series [11] has the same target. In words: Inhibition of eIF4E in human Mino cells assessed as down regulation of c-Myc protein expression at 100 uM after 48 hrs by Western blot analysis. It is filed as cell-based. A digest of the protocol: as §4
For series [12] the target is unchanged. As to the kind of experiment: Inhibition of eIF4E in human Mino cells assessed as down regulation of c-Myc protein expression at 100 uM after 48 hrs in presence of ibrutinib by Western blot analysis. Type of series: cell-based. A digest of the protocol:
as §4

Series [13] deals with Eukaryotic translation initiation factor 4E-binding protein 1 (Homo sapiens) (UniProt Q13541). In words: Inhibition of 4EBP1 phosphorylation at Ser 65 residues in human Mino cells at 100 uM after 48 hrs by Western blot analysis. Type of series: cell-based. A digest of the protocol: as §4
Series [14] has the same target. In words: Inhibition of 4EBP1 phosphorylation at Thr 37/46 residues in human Mino cells at 100 uM after 48 hrs by Western blot analysis. It is filed as cell-based. A digest of the protocol:
as §4

Series [15] is described as follows: Volume of distribution in Sprague-Dawley rat at 2.5 mg/kg, iv by LC-MS/MS analysis. It is filed as ADME, organism-based. The conditions noted are these: in vivo. The essentials:
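Female Sprague-Dawley rats (n=3, 250-274 g) with catheters; compound in 0.5% aqueous CMC with 5% DMSO given as a single i.v. injection, 2.5 mg/kg. Blood drawn at 0–480 min into K2EDTA tubes. Plasma precipitated with acetonitrile containing internal standards, then LC-MS/MS in positive MRM mode. Parameters from non-compartmental analysis.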

Series [16] deals with Rattus norvegicus. In words: Clearance in Sprague-Dawley rat at 2.5 mg/kg, iv by LC-MS/MS analysis. It is filed as ADME, organism-based. The conditions noted are these: in vivo. The essentials:
(§5)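 Female Sprague-Dawley rats (250-274 g, n=3, catheterized femoral/jugular veins) dosed once p.o. by gavage (25 mg/kg) then, after a 3-day washout, i.v. (2.5 mg/kg). Formulation: 10 mg/mL in 0.5% aqueous CMC with 5% DMSO. Serial blood draws to 480 min into K2EDTA; plasma protein-precipitated with acetonitrile plus internal standards; LC-MS/MS (positive MRM); non-compartmental PK; %F from dose-normalized AUC per rat.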

The test system of series [17] is Rattus norvegicus. As to the kind of experiment: Cmax in Sprague-Dawley rat assessed as 9-((2R,3R,4S,5R)-5-(((((2-(1H-Indol-3-yl)ethyl)amino)-(hydroxy)phosphoryl)oxy)methyl)-3,4-dihydroxytetrahydrofuran-2-yl)-2-amino-7-(2-(4-chlorophenoxy)ethyl)-6-oxo-6,9-dihydro-1H-purin-7-ium level at 25 mg/kg, po measured at 30 mins post dose by LC-MS/MS analysis. Type of series: ADME, organism-based. The conditions noted are these: in vivo, 0.5 h. Also on record: dose 25 mg/kg, route oral. The essentials: as §5

Series [18] concerns Z-138. As to the kind of experiment: Antiproliferative activity against human Z138 cells at 200 uM preincubated for 48 hrs followed by thymidine addition measure after 16 hrs by Thymidine incorporation assay. Type of series: functional. The essentials: as §2
The nature of series [19]: Cytotoxicity against human Mino cells assessed as reduction in cell survival at 100 uM after 48 hrs in presence of ibrutinib by Annexin V/propidium iodide based flow cytometric analysis. The essentials: as §3
The next series concerns Plasma. In words: Prodrug activation in Sprague-Dawley rat assessed as Hint1 mediated 2-amino-7-(2-(4-chlorophenoxy)ethyl)-9-((2R,3R,4S,5R)-3,4-dihydroxy-5-(phosphonooxymethyl)tetrahydrofuran-2-yl)-6-oxo-6,9-dihydro-1H-purin-7-ium formation in plasma at 2.5 mg/kg, iv or 25 mg/kg, po by LC-MS/MS analysis. It is filed as organism-based. The conditions noted are these: in vivo. A digest of the protocol:
as §5

Eukaryotic translation initiation factor 4E (Homo sapiens), sequence (P06730 whole entry): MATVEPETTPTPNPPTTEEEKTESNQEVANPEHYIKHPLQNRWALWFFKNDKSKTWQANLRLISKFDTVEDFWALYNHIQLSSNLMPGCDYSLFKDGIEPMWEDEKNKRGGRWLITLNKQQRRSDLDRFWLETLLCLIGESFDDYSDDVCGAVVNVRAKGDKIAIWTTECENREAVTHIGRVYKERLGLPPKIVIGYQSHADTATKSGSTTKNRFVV
Eukaryotic translation initiation factor 4E-binding protein 1 (Homo sapiens), sequence (Q13541 whole entry): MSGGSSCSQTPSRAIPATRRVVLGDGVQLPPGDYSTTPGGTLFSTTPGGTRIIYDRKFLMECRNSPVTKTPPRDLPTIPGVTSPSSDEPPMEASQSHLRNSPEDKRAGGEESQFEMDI
Adenosine 5'-monophosphoramidase HINT1, sequence (P49773 whole entry): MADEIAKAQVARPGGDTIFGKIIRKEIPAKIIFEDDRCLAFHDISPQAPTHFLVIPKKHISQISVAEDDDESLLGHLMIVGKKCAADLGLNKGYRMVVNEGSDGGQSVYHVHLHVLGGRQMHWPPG

As a reminder, the half-life is the time in which the quantity being followed falls by half. High values mean slow loss, low ones fast loss. What is called IC50 is the concentration that inhibits the measured activity by half. A lower IC50 goes with inhibition by little substance. What is called Vd is the apparent volume that relates the amount in the body to the concentration in plasma or blood. A higher Vd goes with extensive tissue distribution. By Cmax is commonly meant the highest concentration seen after dosing. On to `CSCCOP(=O)(NCCc1c[nH]c2ccccc12)OC[C@H]1O[C@@H](n2c[n+](CCOc3ccc(Cl)cc3)c3c(=O)[nH]c(N)nc32)[C@H](O)[C@@H]1O` (stereo partly specified), for which, in series [1], the half-life at 150 µM was found to be 432 min. Moreover, the values for the Drug metabolism (in the series on Granta-519 [2]; in series [3]; with Plasma) were 0.33 pmol, 10.3 pmol and “Metabolite_Notdetected”, respectively. Also, the Activity entry in the series with Z-138 [4] is “Dose-dependent effect”; with Granta-519 [5], “Dose-dependent effect”; in [9], “Non-Toxic”; in the series with Z-138 [18], 100%; in series [19], “Toxic”. Further, the IC50 in the series on Granta-519 [5] is 50 µM; with Granta-519 [6], more than 200 µM. The inhibition result in series [7] was “Dose-dependent effect”. Moreover, the inhibition entry in series [8], in [13] and in [14] was “inactive” throughout. The inhibition entry in series [10], in series [11] and in series [12] was “Active” in each case. Also, in series [15], the volume of distribution (Vd) worked out at 205 L/kg. For the same molecule, the CL with Rattus norvegicus [16] turned out to be 1.8 L/min/kg. For the same molecule, the maximum concentration (Cmax) with Rattus norvegicus [17] was determined as 6 ng/mL.
